*1 amine or outer side, *2 acyl side, *3 side chain or, on linkers, in order; H or OH if unused. Where a SMILES comes first, the peptide text is derived from it. Side-chain parts run from the residue outwards. [ ]: non-standard residue; d: D form. The star is where a group is joined. NMeF = CN[C@@H](Cc1ccccc1)C(=O)O; CO = O=C([*:1])[*:2]; OAll = C=CCO*
Tests used:
Chitinase A = Chitinase A (Serratia marcescens, UniProt P07254); experiment: Displacement of 4-methylumbelliferydiacetyl-chitobiose from Serratia marcescens ChiA
Sequence of Chitinase A (P07254 whole entry): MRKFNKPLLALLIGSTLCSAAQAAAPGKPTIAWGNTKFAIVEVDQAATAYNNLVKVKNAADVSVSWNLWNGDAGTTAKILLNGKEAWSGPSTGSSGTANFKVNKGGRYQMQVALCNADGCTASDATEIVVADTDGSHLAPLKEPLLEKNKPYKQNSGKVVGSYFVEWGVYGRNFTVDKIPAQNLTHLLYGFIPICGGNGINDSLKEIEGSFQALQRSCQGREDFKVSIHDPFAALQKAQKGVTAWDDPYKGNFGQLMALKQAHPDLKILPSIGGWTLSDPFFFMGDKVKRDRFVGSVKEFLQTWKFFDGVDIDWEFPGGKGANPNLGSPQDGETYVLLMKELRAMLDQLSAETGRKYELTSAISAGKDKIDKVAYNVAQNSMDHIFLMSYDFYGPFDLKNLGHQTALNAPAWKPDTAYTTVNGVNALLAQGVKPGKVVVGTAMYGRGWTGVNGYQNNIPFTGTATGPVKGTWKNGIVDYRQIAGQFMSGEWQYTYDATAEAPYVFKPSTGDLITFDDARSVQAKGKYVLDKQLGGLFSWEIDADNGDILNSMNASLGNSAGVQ
Outline: (§1)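 Crude S. marcescens chitinase diluted in 0.1 M phosphate pH 7.0 (ChiA x10, ChiB x40, ChiC1 x4) was mixed with inhibitor in MeOH, buffer and 80 μM (solution added) 4-MU-(GlcNAc)2, then incubated 5 min. Fluorescence (ex 355/em 460 nm) was read every 60 s. The 4-methylumbelliferone production rate was corrected for each inhibitor's quenching using inhibitor plus 4MU mixtures. IC50 came from sigmoidal dose-response fits.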

Chitinase B = target: T1, Chitinase B (Serratia marcescens, UniProt P11797); experiment: Displacement of 4-methylumbelliferydiacetyl-chitobiose from Serratia marcescens ChiB; outline: as §1
T1 sequence (P11797 whole entry): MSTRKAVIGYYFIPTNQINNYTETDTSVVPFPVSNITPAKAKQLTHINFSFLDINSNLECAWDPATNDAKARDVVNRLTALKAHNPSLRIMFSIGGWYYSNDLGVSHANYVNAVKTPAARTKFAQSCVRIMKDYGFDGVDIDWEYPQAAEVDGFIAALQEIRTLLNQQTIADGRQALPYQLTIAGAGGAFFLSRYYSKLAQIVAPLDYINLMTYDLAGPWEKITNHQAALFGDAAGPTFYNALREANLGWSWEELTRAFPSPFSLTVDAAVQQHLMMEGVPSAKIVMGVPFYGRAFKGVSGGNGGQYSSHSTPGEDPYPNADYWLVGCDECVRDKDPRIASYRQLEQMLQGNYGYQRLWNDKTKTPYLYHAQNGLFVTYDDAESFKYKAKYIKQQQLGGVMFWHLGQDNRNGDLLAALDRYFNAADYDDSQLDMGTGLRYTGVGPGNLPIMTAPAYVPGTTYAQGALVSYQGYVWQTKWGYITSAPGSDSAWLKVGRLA

Chitinase C1 = target: T2, Chitinase C1 (Serratia marcescens, UniProt Q700B8); experiment: Displacement of 4-methylumbelliferydiacetyl-chitobiose from Serratia marcescens ChiC; outline: as §1
T2 sequence (Q700B8 whole entry): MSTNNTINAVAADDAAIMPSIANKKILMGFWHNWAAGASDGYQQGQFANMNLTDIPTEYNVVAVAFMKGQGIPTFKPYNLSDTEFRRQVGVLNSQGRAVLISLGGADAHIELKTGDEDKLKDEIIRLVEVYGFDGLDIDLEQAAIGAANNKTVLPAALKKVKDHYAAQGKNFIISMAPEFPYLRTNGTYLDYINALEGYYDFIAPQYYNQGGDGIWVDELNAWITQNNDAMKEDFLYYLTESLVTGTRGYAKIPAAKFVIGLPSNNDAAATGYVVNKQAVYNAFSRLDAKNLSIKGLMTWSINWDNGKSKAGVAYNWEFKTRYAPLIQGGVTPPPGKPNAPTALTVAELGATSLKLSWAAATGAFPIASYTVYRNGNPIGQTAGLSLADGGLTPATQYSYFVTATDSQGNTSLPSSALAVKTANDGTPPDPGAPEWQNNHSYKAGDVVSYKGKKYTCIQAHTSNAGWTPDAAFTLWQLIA

Structure (SMILES)	IC50 (Chitinase A) [nM]	IC50 (Chitinase B) [µM]	IC50 (Chitinase C1) [µM]
CNC(=O)NC(=N)NCCC[C@H](NC(=O)[C@@H](C)NC(=O)[C@H](CC(=O)O)NC(C)=O)C(=O)N(C)[C@@H](Cc1ccccc1)C(=O)O	8400	30	> 30
CNC(=O)NC(=N)NCCC[C@@H]1NC(=O)[C@@H](C)NC(=O)C[C@@H](C(=O)O)NC(=O)C[C@@H](C(=O)O)NC(=O)[C@H](Cc2ccccc2)N(C)C1=O [ARGIFIN]	25	6.4	> 30
C=CCOC(=O)C[C@H](NC(=O)[C@H](Cc1ccccc1)N(C)C(=O)[C@H](CCCNC(=N)NC(=O)NC)NC(=O)[C@@H](C)NC(C)=O)C(=O)O	25	0.091	> 30
C=CCOC(=O)C[C@H](NC(=O)[C@H](Cc1ccccc1)N(C)C(=O)[C@H](CCCN=C(N)NC(=O)NC)NC(=O)[C@@H](C)NC(=O)[C@H](CC(=O)O)NC(C)=O)C(=O)O	1100	1	> 30
C=CCOC(=O)C[C@H](NC(=O)[C@H](Cc1ccccc1)N(C)C(=O)[C@H](CCCNC(=N)NC(=O)NC)NC(C)=O)C(=O)O (Ac-Arg([CO-NHMe])-[NMeF]-Asp(OAll)-OH)	140	0.13	> 30

Other lines, results leading:

IC50 (Chitinase A) [nM]	IC50 (Chitinase B) [µM]	IC50 (Chitinase C1) [µM]	Structure (SMILES)
90	2.7	> 30	CNC(=O)NC(=N)NCCC[C@H](NC(=O)[C@@H](C)NC(C)=O)C(=O)N(C)[C@@H](Cc1ccccc1)C(=O)O
32000	110	> 30	CNC(=O)NC(N)=NCCC[C@H](NC(=O)[C@@H](C)NC(=O)[C@H](CC(=O)O)NC(C)=O)C(=O)O
750	3.7	> 30	CNC(=O)NC(=N)NCCC[C@H](NC(C)=O)C(=O)N(C)[C@@H](Cc1ccccc1)C(=O)O
31000	260	> 30	CNC(=O)NC(=N)NCCC[C@H](NC(C)=O)C(=O)O
6600	64	> 30	CNC(=O)NC(N)=NCCC[C@H](NC(=O)[C@@H](C)NC(C)=O)C(=O)O
